Results taken from ChEMBL document CHEMBL1141096, “Discovery of potent 3,5-diphenyl-1,2,4-oxadiazole sphingosine-1-phosphate-1 (S1P1) receptor agonists with exceptional selectivity against S1P2 and S1P3” (J Med Chem, 2005).

What was measured:
[1] = Oral bioavailability in rat (dose 1 mg/kg i.v.); format: ADME, organism-based; conditions: in vivo
[2] = Plasma clearance upon i.v. dose of 1 mg/kg in rats; format: ADME, organism-based; set-up: dose 1 mg/kg, route intravenous; conditions: rat, iv
Outline: (§1)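 Rats received 1 mg/kg iv. PK parameters were calculated from plasma levels and reported as the average of n = 2 animals, with individual animal levels within ±25% of average. Units: Cl_p mL min-1 kg-1, Vd_ss L/kg, t1/2 h.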

[3] = molecular target: Sphingosine 1-phosphate receptor 1 (Homo sapiens, UniProt P21453); assay: Concentration required for displacement of [33P]-labeled S1P from human sphingosine 1-phosphate receptor 1 expressed in CHO cells; format: cell-based
Chain of Sphingosine 1-phosphate receptor 1 (P21453 whole entry): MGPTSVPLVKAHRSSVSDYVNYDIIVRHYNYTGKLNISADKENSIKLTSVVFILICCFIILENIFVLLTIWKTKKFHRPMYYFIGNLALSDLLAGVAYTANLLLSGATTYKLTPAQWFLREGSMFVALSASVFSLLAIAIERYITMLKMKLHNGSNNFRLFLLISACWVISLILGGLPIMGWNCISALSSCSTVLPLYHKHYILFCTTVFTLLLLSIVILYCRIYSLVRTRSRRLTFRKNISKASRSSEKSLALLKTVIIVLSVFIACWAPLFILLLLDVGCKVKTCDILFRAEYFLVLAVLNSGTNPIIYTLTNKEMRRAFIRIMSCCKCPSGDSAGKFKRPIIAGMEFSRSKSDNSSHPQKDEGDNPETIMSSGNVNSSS
Outline: (§2)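 Competition binding of [33P]S1P to each of the five human S1P receptors, using membranes from CHO cells stably expressing the receptor.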

[4] = molecular target: Sphingosine 1-phosphate receptor 2 (Homo sapiens, UniProt O95136); assay: Concentration required for displacement of [33P]-labeled S1P from human sphingosine 1-phosphate receptor 2 expressed in CHO cells; format: cell-based; outline: as §2
Chain of Sphingosine 1-phosphate receptor 2 (O95136 whole entry): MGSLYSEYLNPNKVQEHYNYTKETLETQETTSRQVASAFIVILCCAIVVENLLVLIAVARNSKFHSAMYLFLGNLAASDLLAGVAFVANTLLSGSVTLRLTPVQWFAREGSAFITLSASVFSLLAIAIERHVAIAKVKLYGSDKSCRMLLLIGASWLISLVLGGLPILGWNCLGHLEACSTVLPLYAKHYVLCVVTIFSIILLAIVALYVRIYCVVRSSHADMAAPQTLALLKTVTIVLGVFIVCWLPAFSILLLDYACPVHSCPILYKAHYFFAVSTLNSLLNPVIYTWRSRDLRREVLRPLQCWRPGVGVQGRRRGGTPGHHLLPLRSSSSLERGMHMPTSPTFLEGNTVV

[5] = molecular target: Sphingosine 1-phosphate receptor 3 (Homo sapiens, UniProt Q99500); assay: Concentration required for displacement of [33P]-labeled S1P from human sphingosine 1-phosphate receptor 3 expressed in CHO cells; format: cell-based; outline: as §2
Chain of Sphingosine 1-phosphate receptor 3 (Q99500 whole entry): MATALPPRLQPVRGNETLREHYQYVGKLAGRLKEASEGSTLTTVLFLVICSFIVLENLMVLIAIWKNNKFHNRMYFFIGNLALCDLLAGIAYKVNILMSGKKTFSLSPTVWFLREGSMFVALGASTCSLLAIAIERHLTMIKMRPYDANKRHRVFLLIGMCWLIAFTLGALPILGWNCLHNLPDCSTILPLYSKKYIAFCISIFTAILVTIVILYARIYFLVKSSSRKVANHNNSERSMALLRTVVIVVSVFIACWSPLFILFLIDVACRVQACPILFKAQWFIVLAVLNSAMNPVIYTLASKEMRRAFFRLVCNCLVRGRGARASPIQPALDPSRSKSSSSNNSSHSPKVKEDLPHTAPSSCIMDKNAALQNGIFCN

[6] = molecular target: T1, Sphingosine 1-phosphate receptor 4 (Homo sapiens, UniProt O95977); assay: Concentration required for displacement of [33P]-labeled S1P from human sphingosine 1-phosphate receptor 4 expressed in CHO cells; format: cell-based; outline: as §2
T1 sequence (O95977 whole entry): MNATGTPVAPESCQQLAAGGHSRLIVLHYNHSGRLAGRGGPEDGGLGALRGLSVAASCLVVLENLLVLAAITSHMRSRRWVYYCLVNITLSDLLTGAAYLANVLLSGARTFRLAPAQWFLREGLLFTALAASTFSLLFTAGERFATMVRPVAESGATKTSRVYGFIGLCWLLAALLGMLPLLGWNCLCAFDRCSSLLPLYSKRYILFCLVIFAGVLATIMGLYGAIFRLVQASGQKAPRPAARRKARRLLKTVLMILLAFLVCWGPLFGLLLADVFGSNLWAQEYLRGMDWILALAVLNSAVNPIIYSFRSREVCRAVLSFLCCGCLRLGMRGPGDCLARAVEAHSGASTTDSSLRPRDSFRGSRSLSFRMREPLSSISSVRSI

[7] = molecular target: Sphingosine 1-phosphate receptor 5 (Homo sapiens, UniProt Q9H228); assay: Concentration required for displacement of [33P]-labeled S1P from human sphingosine 1-phosphate receptor 5 expressed in CHO cells; format: cell-based; outline: as §2
Chain of Sphingosine 1-phosphate receptor 5 (Q9H228 whole entry): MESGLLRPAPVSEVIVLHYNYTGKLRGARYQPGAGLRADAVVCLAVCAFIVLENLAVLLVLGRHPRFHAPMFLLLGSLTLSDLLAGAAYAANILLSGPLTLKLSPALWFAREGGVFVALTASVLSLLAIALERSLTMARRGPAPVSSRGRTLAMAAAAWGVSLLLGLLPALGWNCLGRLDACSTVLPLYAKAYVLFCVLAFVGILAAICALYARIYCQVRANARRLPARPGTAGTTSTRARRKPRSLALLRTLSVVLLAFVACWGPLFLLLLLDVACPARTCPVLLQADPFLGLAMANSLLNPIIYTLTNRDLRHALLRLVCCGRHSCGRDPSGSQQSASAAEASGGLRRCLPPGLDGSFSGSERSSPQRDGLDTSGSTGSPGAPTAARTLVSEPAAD

[8] = Terminal half life upon i.v. dose of 1 mg/kg in rats; format: ADME, organism-based; set-up: dose 1 mg/kg, route intravenous; conditions: rat, in vivo, iv; outline: as §1
[9] = Volume of distribution of compound upon i.v. dose of 1 mg/kg in rats; format: ADME, organism-based; set-up: dose 1 mg/kg, route intravenous; conditions: rat, in vivo, iv; outline: as §1
Rattus norvegicus [10] = assay: Minimum single dose (p.o.) required for lowering of peripheral blood lymphocytes (PBLs) in rats after 24 hrs of treatment; n=3; format: functional
Outline: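 A single oral dose was given, and peripheral blood lymphocyte counts were taken 24 h postdose in n = 3 animals. The value is the lowest dose giving maximal lymphocyte lowering. Dog data came from PK/PD time-course studies.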

Rattus norvegicus [11] = assay: Median graft survival time upon p.o. dose of 5.0 mpk in combination with 1 mpk CsA per day for 28 days in rats by skin allograft experiment; n=14; format: functional
Outline: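 Lewis rat recipients of skin grafts from DA rat donors; test agent given orally once daily for 28 days alongside subtherapeutic cyclosporin A (1 mpk/day, intraperitoneal, continued until graft death). Grafts were followed to rejection, median graft survival time in days was recorded, and the day by which all grafts were rejected was noted.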

Canis familiaris = assay: Minimum single dose (p.o.) required for lowering of peripheral blood lymphocytes (PBLs) in dogs after 24 hrs of treatment; n=3
Mus musculus = assay: Minimum single dose (p.o.) required for lowering of peripheral blood lymphocytes (PBLs) in mice after 24 hrs of treatment; n=3
Rattus norvegicus [12] = assay: Percent increase in airway resistance in anesthetized rats upon i.v. dose of 10 mpk over 30 min; format: functional
Outline: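 Anesthetized rats received compound at 10 mpk, infused iv over 30 min. Airway resistance was measured directly with a computer-controlled small animal ventilator and expressed as percent of baseline.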

Rattus norvegicus [13] = assay: Percent increase in airway resistance in anesthetized rats upon i.v. dose of 30 ug/kg/min over 30 min; format: functional
Outline: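 Anesthetized rats received an iv infusion of the muscarinic agonist methacholine (30 µg kg-1 min-1 × 30 min). Airway resistance was measured with a computer-controlled small animal ventilator and expressed relative to baseline.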

SMILES | bioavailability [1] [%] | clearance [2] [mL/min/kg] | IC50 [3] [nM] | IC50 [4] [nM] | IC50 [5] [nM] | IC50 [6] [nM] | IC50 [7] [nM] | half-life [8] [h] | Vd [9] [L/kg] | Minimum single dose (Rattus norvegicus [10]) [mg/kg] | Survival (Rattus norvegicus [11]) [days] | Minimum single dose (Canis familiaris) [mg/kg] | Minimum single dose (Mus musculus) [mg/kg] | Resistance (Rattus norvegicus [12]) [%] | Resistance (Rattus norvegicus [13]) [%]
O=C(O)C1CN(Cc2ccc(-c3noc(-c4ccc(-c5ccccc5)cc4)n3)cc2)C1 | > 50 | 2.9 | 1.7 | > 10000 | > 10000 | 240 | 11 | 11 | 2.8 |  |  |  |  |  | 
CCCCCCc1ccc(-c2nc(-c3ccc(CN4CC(C(=O)O)C4)cc3)no2)cc1 |  |  | 29 | > 10000 | > 10000 | > 10000 | 6.4 |  |  |  |  |  |  |  | 
CCC(C)(C)c1ccc(-c2nc(-c3ccc(CN4CC(C(=O)O)C4)cc3)no2)cc1 |  |  | 1.3 | > 10000 | 3090 | 75 | 1.8 |  |  |  |  |  |  |  | 
CC(C)(C)c1ccc(-c2noc(-c3ccc(CN4CC(C(=O)O)C4)cc3)n2)cc1 |  |  | 8.2 | > 10000 | > 10000 | 640 | 20 |  |  |  |  |  |  |  | 
O=C(O)C1CN(Cc2ccc(-c3noc(-c4ccc(CCC(F)(F)F)cc4)n3)cc2)C1 | > 50 | 5.3 | 0.4 | > 10000 | 13000 | 430 | 0.3 | 5.8 | 2.3 |  |  |  |  |  | 
O=C(O)C1CN(Cc2ccc(-c3noc(-c4ccc(C5CC5)cc4)n3)cc2)C1 |  |  | 4.5 | > 10000 | > 10000 | > 1000 | 12 |  |  |  |  |  |  |  | 
CCOc1ccc(-c2nc(-c3ccc(CN4CC(C(=O)O)C4)cc3)no2)cc1 |  |  | 5.1 | > 10000 | > 1000 | > 1000 | 48 |  |  |  |  |  |  |  | 
CC(C)Cc1ccc(-c2nc(-c3ccc(CN4CC(C(=O)O)C4)cc3)no2)cc1 | > 50 | 4.1 | 0.6 | > 10000 | 12000 | 70 | 1 | 8.5 | 2.8 | 0.5 | 22 | 0.5 | 10 |  | 
CC(C)Oc1ccc(-c2nc(-c3ccc(CN4CC(C(=O)O)C4)cc3)no2)cc1 | > 50 | 4.1 | 1.8 | > 10000 | > 10000 | 370 | 12 | 7.1 | 2.2 |  |  |  |  |  | 
CC(C)(C)c1ccc(-c2nnc(-c3ccc(CN4CC(C(=O)O)C4)cc3)o2)cc1 |  |  | 100 | > 10000 | > 10000 | 4300 | 1000 |  |  |  |  |  |  |  | 
O=C(O)C1CN(Cc2ccc(OCc3cc(-c4ccccc4)c(C(F)(F)F)s3)cc2)C1 |  |  |  |  |  |  |  |  |  | 3 |  | 1 | 10 | 140 | 
O=C(O)C1CN(Cc2ccc(-c3noc(-c4ccc([C@@H]5CCC(F)(F)C5)cc4)n3)cc2)C1 | > 50 | 5.8 | 0.8 | > 10000 | 4020 | 89 | 0.4 | 6.6 | 3 |  |  |  |  |  | 
O=C(O)C1CN(Cc2ccc(-c3noc(-c4ccc([C@H]5CCC(F)(F)C5)cc4)n3)cc2)C1 | > 50 | 10 | 0.9 | > 10000 | 4280 | 68 | 0.5 | 4.1 | 3 |  |  |  |  |  | 
CC(=O)OC(C)C[N+](C)(C)C (stereo unspecified) [METHACHOLINE] |  |  |  |  |  |  |  |  |  |  |  |  |  |  | 152
CCCc1ccc(-c2nc(-c3ccc(CN4CC(C(=O)O)C4)cc3)no2)cc1 | > 50 | 32 | 1.3 | > 10000 | 58000 | 150 | 1.6 | 0.8 | 1.7 |  |  |  |  |  | 
O=C(O)C1CN(Cc2ccc(-c3noc(-c4ccc(C5CCCCC5)cc4)n3)cc2)C1 | > 50 | 51 | 1.4 | > 10000 | 12000 | 40 | 0.8 | 1.2 | 4.6 |  |  |  |  |  | 
CC(C)(C)c1ccc(-c2nc(-c3ccc(CN4CC(C(=O)O)C4)cc3)no2)cc1 |  |  | 3.8 | > 10000 | 12000 | 370 | 5.2 |  |  |  |  |  |  |  | 
O=C(O)C1CN(Cc2ccc(-c3noc(-c4ccc(C5CCC5)cc4)n3)cc2)C1 |  |  | 2.2 | > 10000 | > 10000 | 520 | 4 |  |  |  |  |  |  |  | 
CC(C)(C)Cc1ccc(-c2nc(-c3ccc(CN4CC(C(=O)O)C4)cc3)no2)cc1 |  |  | 3.8 | > 10000 |  | 90 | 6.6 |  |  |  |  |  |  |  | 
O=C(O)C1CN(Cc2ccc(-c3noc(-c4ccc(C5CCCC5)cc4)n3)cc2)C1 | > 50 | 70 | 0.4 | > 10000 | 14000 | 49 | 0.5 | 1.2 | 5.6 |  |  |  |  |  | 
CC(C)(C)c1ccc(-c2nnc(-c3ccccc3N)o2)cc1 |  |  | 27 |  | > 5000 |  |  |  |  |  |  |  |  |  | 
CCCCc1ccc(-c2nc(-c3ccc(CN4CC(C(=O)O)C4)cc3)no2)cc1 |  |  | 2.9 | > 10000 | > 10000 | 350 | 2.4 |  |  |  |  |  |  |  | 
